One block for each compound: values may come before it. The source made the active and inactive calls. No cut-off for these calls is given here.
Legend:
[1] = molecular target: T1, Muscarinic acetylcholine receptor M2 (Homo sapiens, UniProt P08172); test: Displacement of [3H]NMS from human muscarinic acetylcholine receptor M2 expressed in CHO cells after 2 hrs; type: cell-based
T1 sequence (P08172 whole entry): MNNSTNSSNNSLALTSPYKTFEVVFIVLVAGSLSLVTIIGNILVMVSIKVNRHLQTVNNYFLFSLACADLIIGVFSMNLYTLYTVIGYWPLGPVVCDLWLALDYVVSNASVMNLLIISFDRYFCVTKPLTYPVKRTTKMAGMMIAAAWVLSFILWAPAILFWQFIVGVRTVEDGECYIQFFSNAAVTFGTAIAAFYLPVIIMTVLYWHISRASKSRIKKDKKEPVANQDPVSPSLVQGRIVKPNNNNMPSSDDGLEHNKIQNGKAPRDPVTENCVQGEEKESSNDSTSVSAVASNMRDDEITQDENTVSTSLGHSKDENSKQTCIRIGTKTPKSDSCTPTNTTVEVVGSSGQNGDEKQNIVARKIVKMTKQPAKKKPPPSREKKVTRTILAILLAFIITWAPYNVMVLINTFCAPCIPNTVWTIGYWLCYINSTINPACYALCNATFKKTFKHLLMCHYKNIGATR

[2] = molecular target: T1, Muscarinic acetylcholine receptor M2; test: Displacement of [3H]Dimethyl-W84 from human muscarinic acetylcholine receptor M2 expressed in CHO cells after 2 hrs; type: cell-based
[3] = molecular target: T1, Muscarinic acetylcholine receptor M2; test: Displacement of [3H]UR-AP060 from human muscarinic acetylcholine receptor M2 expressed in CHOK9 cell homogenate after 3 hrs by liquid scintillation counting assay
[4] = molecular target: T1, Muscarinic acetylcholine receptor M2; test: Displacement of [3H]UNSW-MK259 from human muscarinic acetylcholine receptor M2 expressed in CHOK9 cells after 3 hrs by liquid scintillation counting assay; type: cell-based
[5] = molecular target: T2, Muscarinic acetylcholine receptor M2 (Homo sapiens) (UniProt P08172); test: (§1) Antagonist activity at human muscarinic acetylcholine receptor M2 expressed in HEK293 cells coexpressing HA tagged Galpha-protein qi5 assessed as inhibition of 0.3 uM carbachol-induced IP1 accumulation preincubated for 30 mins followed by carbachol addition measured after 1 hr by HTRF assay; type: functional, cell-based
T2 sequence (whole entry): T1 sequence (P08172 whole entry)
Method in brief: (§2)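 HEK-293 transiently cotransfected with human M2R and Gαqi5-HA. Cells preincubated 30 min with antagonist, then carbachol added (final 0.1, 0.3, 1 or 10 μM), 1 h at 37 °C. IP1 detected by HTRF (620/670 nm emission, 330 nm excitation). At least four independent experiments, each in duplicate.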

[6] = molecular target: T1, Muscarinic acetylcholine receptor M2; test: Displacement of [3H]NMS from human muscarinic acetylcholine receptor M2 expressed in CHOK9 cells after 3 hrs by liquid scintillation counting assay; type: cell-based
[7] = Chemical stability of the compound in PBS buffer at pH 7.4 after 48 hrs by HPLC analysis; type: physicochemical; conditions: pH 7.4, 48 h
Method in brief: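 Compound at 100 μM final (from 10 mM stock) in PBS pH 7.4 at 22 ± 1 °C; samples taken at 0, 24 and 48 h, mixed with acetonitrile/1% aq TFA 2:8, analysed by RP-HPLC at 220 nm.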

[8] = molecular target: T2, Muscarinic acetylcholine receptor M2 (Homo sapiens); test: Agonist activity at human muscarinic acetylcholine receptor M2 expressed in HEK293 cells coexpressing HA tagged Galpha-protein qi5 assessed as induction of IP1 accumulation measured after 1 hr by HTRF assay; type: functional, cell-based
Method in brief: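 HEK-293 transiently cotransfected with human M2R and Gαqi5-HA, seeded 24 h before assay (10000 cells/well). Compounds in stimulation buffer (1 pM–100 μM final) 1 h at 37 °C; IP1 read by HTRF (620/670 nm, excitation 330 nm) after 60 min with detection reagents at rt. Duplicate, three experiments, carbachol as reference.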

[9] = molecular target: T2, Muscarinic acetylcholine receptor M2 (Homo sapiens); test: Binding affinity to human muscarinic acetylcholine receptor M2 expressed in CHOK9 cells assessed as dissociation half life after 105 mins by liquid scintillation counting assay; type: cell-based; conditions: tested as the 3H-labelled form
[10] = molecular target: T1, Muscarinic acetylcholine receptor M2; test: as §1, with “Competitive antagonist” for “Antagonist”, “1” for “0.3”; type: functional, cell-based; method in brief: as §2
[11] = molecular target: T2, Muscarinic acetylcholine receptor M2 (Homo sapiens); test: as above; type: functional, cell-based; method in brief: as §2
[12] = molecular target: T1, Muscarinic acetylcholine receptor M2; test: as §1, with “Competitive antagonist” for “Antagonist”, “0.1” for “0.3”; type: functional, cell-based; method in brief: as §2
[13] = molecular target: T2, Muscarinic acetylcholine receptor M2 (Homo sapiens); test: as above; type: functional, cell-based; method in brief: as §2
[14] = molecular target: T2, Muscarinic acetylcholine receptor M2 (Homo sapiens); test: Binding affinity to human muscarinic acetylcholine receptor M2 expressed in live adherent CHOK9 cells at Kd in presence of 500-fold excess atropine after 2 hrs by liquid scintillation counting assay relative to control; type: cell-based; conditions: tested as the 3H-labelled form
Method in brief: (§3)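 Live adherent CHO-hM2 cells in L15 medium with 1% BSA, 23 ± 1 °C, 2 h incubation. Competition at 2 nM radioligand; additional 4, 8, 15 and 30 nM in W84 experiments. […] Saturation data fitted one-site; competition by four-parameter logistic fits; at least three experiments in triplicate.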

[15] = molecular target: T2, Muscarinic acetylcholine receptor M2 (Homo sapiens); test: Binding affinity to human muscarinic acetylcholine receptor M2 expressed in CHOK9 cells assessed as dissociation rate constant after 105 mins by liquid scintillation counting assay; type: cell-based; conditions: tested as the 3H-labelled form
[16] = molecular target: T2, Muscarinic acetylcholine receptor M2 (Homo sapiens); test: Binding affinity to human muscarinic acetylcholine receptor M2 expressed in CHOK9 cells assessed as association rate constant incubated up to 140 mins by liquid scintillation counting assay; type: cell-based; conditions: tested as the 3H-labelled form
[17] = molecular target: T2, Muscarinic acetylcholine receptor M2 (Homo sapiens); test: (§4) Binding affinity to human muscarinic acetylcholine receptor M2 expressed in live adherent CHOK9 cells after 2 hrs by liquid scintillation counting assay; type: cell-based; conditions: tested as the 3H-labelled form; method in brief: as §3
[18] = molecular target: T1, Muscarinic acetylcholine receptor M2; test: as §1, with “Competitive antagonist” for “Antagonist”, “10” for “0.3”; type: functional, cell-based; method in brief: as §2
[19] = molecular target: T2, Muscarinic acetylcholine receptor M2 (Homo sapiens); test: as above; type: functional, cell-based; method in brief: as §2
[20] = molecular target: T1, Muscarinic acetylcholine receptor M2; test: Displacement of [3H]NMS from human muscarinic acetylcholine receptor M2
Method in brief: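 Competition binding at intact adherent CHO-K9 cells stably expressing human M2R. Cells were incubated with [3H]NMS 0.2 nM (final) and competitor for 3 h at 23 ± 1 °C in Leibovitz L-15 medium with 1% BSA. […] Curves were fitted by four-parameter logistic fits. Replicates: 3 to 9 independent experiments, each in triplicate.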

[21] = molecular target: T3, Muscarinic acetylcholine receptor M4 (Homo sapiens, UniProt P08173); test: Binding affinity to human muscarinic acetylcholine receptor M4 expressed in CHOK9 cells after 2 hrs by liquid scintillation counting assay; type: cell-based
T3 sequence (P08173 whole entry): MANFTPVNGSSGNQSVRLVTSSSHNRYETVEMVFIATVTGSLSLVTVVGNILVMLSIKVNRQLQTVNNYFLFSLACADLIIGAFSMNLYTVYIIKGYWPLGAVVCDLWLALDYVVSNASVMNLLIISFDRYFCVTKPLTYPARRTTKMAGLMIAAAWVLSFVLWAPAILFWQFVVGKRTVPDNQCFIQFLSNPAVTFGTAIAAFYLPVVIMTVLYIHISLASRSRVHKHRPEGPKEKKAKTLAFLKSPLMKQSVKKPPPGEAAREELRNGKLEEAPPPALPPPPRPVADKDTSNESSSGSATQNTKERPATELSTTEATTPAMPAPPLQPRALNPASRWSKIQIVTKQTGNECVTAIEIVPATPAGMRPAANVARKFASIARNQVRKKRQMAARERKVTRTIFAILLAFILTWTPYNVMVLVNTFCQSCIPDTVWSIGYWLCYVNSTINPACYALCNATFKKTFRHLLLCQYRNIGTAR

[22] = molecular target: T1, Muscarinic acetylcholine receptor M2; test: Ratio of binding affinity to human muscarinic acetylcholine receptor M2 expressed in CHOK9 cells assessed as dissociation rate constant to binding affinity to human muscarinic acetylcholine receptor M2 expressed in CHOK9 cells assessed as association rate constant; type: cell-based
[23] = molecular target: T1, Muscarinic acetylcholine receptor M2; test: Binding affinity to human muscarinic acetylcholine receptor M2 expressed in live adherent CHOK9 cells assessed as saturation binding after 2 hrs by liquid scintillation counting assay
[24] = molecular target: T1, Muscarinic acetylcholine receptor M2; test: Binding affinity to human muscarinic acetylcholine receptor M2 expressed in CHOK9 cell suspension after 2 hrs by liquid scintillation counting assay; conditions: read-out: Kd(app)
[25] = molecular target: T1, Muscarinic acetylcholine receptor M2; test: as §4; type: cell-based; method in brief: as §3
[26] = molecular target: T1, Muscarinic acetylcholine receptor M2; test: Binding affinity to human muscarinic acetylcholine receptor M2 expressed in CHOK9 cell homogenate after 2 hrs by liquid scintillation counting assay; conditions: read-out: Kd(app)
Method in brief: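 CHO-hM2 cell homogenates (25–30 μg protein/well) in L15 medium with 1% BSA, 23 ± 1 °C, 2 h with tritiated dimeric radioligand. Competition used 0.5 nM radioligand; additional 0.4, 1, 2 and 4 nM in W84 experiments. […] Four-parameter logistic fits; at least three experiments in triplicate.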

Ki [1]: 31.6 nM
Ki [2]: 31.6 nM
Ki [3]: 1070 nM
Kb ([3]; read-out: pA2 (converted)): 263 nM
Ki [4]: 39.8 nM
Kb ([4]; read-out: pA2 (converted)): 155 nM
SMILES: C[N+](C)(CCCCCC[N+](C)(C)CCCN1C(=O)c2ccccc2C1=O)CCCN1C(=O)c2ccccc2C1=O

inhibition [5]: Dose-dependent effect
pKb [5]: 7.53
Ki ([6]; read-out: pKi (converted)): 0.759 nM
Stability [7]: Stable
Ki [3]: 10.2 nM
Activity [8]: inactive
T1/2 [9]: 1.18 h
IC50 [10]: 85.1 nM
inhibition [11]: Dose-dependent effect
IC50 [12]: 33.9 nM
inhibition [13]: Dose-dependent effect
Activity [14]: < 5%
K [15]: 0.0091 min⁻¹
K [16]: 0.013 min⁻¹ nM⁻¹
Ki [4]: 1.1 nM
Bmax (disintegrations/minute) [17]: 780
IC50 [18]: 355 nM
inhibition [19]: Dose-dependent effect
SMILES: CCC(=O)NCCNC(=O)CCc1cn(CCCCC2CCN(CC(=O)N3c4ccccc4NC(=O)c4ccccc43)CC2)cn1

SMILES: O=C1CCCN1CC#CCN1CCCC1 [OXOTREMORINE]
Ki [20]: 0.251 to 10 µM
Ki [3]: 10000 nM
Ki [4]: 148 nM

Kd [21]: 0.67 nM
Ki ([6]; read-out: Ki): 0.41 nM
Kd [22]: 0.2 nM
Kd [23]: 0.31 nM
Kd [24]: 0.31 nM
Kd [25]: 0.91 nM
Kd [26]: 0.22 to 0.24 nM
SMILES: O=C(O)C(F)(F)F.O=C(O)C(F)(F)F.O=C(O)C(F)(F)F.O=C(O)C(F)(F)F.[3H]CC([3H])C(=O)NCc1cc(C(=O)NCCNC(=O)CCc2cn(CCCCC3CCN(CC(=O)N4c5ccccc5NC(=O)c5ccccc54)CC3)cn2)cc(C(=O)NCCNC(=O)CCc2cn(CCCCC3CCN(CC(=O)N4c5ccccc5NC(=O)c5ccccc54)CC3)cn2)c1 (centres undefined)

Source: ChEMBL document CHEMBL4049434, “Radiolabeled Dibenzodiazepinone-Type Antagonists Give Evidence of Dualsteric Binding at the M2 Muscarinic Acetylcholine Receptor” (J Med Chem, 2017)
